Measurements published in ChEMBL document CHEMBL2331369, “Transport by OATP1B1 and OATP1B3 enhances the cytotoxicity of epigallocatechin 3-O-gallate and several quercetin derivatives” (J Nat Prod, 2013).
Activity calls are given as the source filed them. No cut-off for these calls is given here.

Legend:
[1] = tested on: CHO; assay: Cell cycle arrest in CHO cells expressing OATP1B3 haplotype 1 assessed as accumulation at G0/G1 phase at 10 uM after 48 hrs using propidium iodide staining by flow cytometry; conditions: Cricetulus griseus
[2] = tested on: CHO; assay: Inhibition of OATP1B1*1b (unknown origin) expressed in CHO cells assessed as reduction of [3H]dehydroepiandrosterone sulfate at 50 uM after 5 mins; assay type: cell-based; conditions: Homo sapiens
Summary of the method: (§1)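 Uptake in stably transfected CHO cells grown with 10% FBS. Test compound at 50 μM with 1% DMSO as control. Substrates 0.1 μM E3S or E17βG for 20 s, or 0.5 μM DHEAS for 5 min, all at 37 °C. Net OATP uptake is taken as the wild-type CHO signal subtracted. Values are percent of DMSO control, mean ± SEM of one representative of three experiments.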

[3] = tested on: CHO; assay: Inhibition of OATP1B3 haplotype 1 (unknown origin) expressed in CHO cells assessed as reduction of [3H]estrone-3-sulfate at 50 uM after 20 seconds; assay type: cell-based; conditions: Homo sapiens
Summary of the method: as §1

[4] = tested on: CHO; assay: Cytotoxicity against CHO cells expressing OATP1B3 haplotype 1 after 48 hrs by […] CellTiter-Glo assay; assay type: functional, cell-based; conditions: Cricetulus griseus
Summary of the method: (§2)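 Seeded at 1600 cells/well, 24 h culture, then 5 mM sodium butyrate induction for 24 h. Cells then exposed to a range of compound concentrations for 48 h in medium with 10% FBS. CellTiter-Glo readout, expressed as percent of DMSO control. IC50 from at least three independent experiments, mean ± SEM.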

[5] = tested on: CHO; assay: Cytotoxicity against CHO cells expressing OATP1B1*1b after 48 hrs by […] CellTiter-Glo assay; assay type: functional, cell-based; conditions: Cricetulus griseus
Summary of the method: as §2

[6] = tested on: CHO; assay: Cytotoxicity against wild type CHO cells after 48 hrs by […] CellTiter-Glo assay; assay type: cell-based, Cricetulus griseus; conditions: for Activity: chinese hamster, cho; for IC50: Cricetulus griseus, CHO
Summary of the method: as §2

[7] = tested on: CHO; assay: Inhibition of OATP1B3 haplotype 1 (unknown origin) expressed in CHO cells assessed as reduction of [3H]dehydroepiandrosterone sulfate at 50 uM after 5 mins; assay type: cell-based; conditions: Homo sapiens
Summary of the method: as §1

[8] = tested on: CHO; assay: Induction of apoptosis in CHO cells expressing OATP1B3 haplotype 1 at 10 uM after 48 hrs using propidium iodide and FITC Annexin V staining by flow cytometry; assay type: functional, Cricetulus griseus
Summary of the method: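 Seeded at 90 000 cells/well for 24 h, then 5 mM sodium butyrate for 24 h, then 10 μM compound for 48 h. Medium and washes pooled with trypsinized cells, spun at 300g for 5 min. Stained with FITC Annexin V plus 4 μg/mL propidium iodide for 20 min in the dark, then flow cytometry. DMSO control; three independent experiments averaged.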

[9] = tested on: CHO; assay: Inhibition of OATP1B1*1b (unknown origin) expressed in CHO cells assessed as reduction of [3H]estradiol 17beta-glucuronide at 50 uM after 20 seconds; assay type: cell-based; conditions: Homo sapiens
Summary of the method: as §1

[10] = tested on: CHO; assay: Inhibition of OATP1B1*1b (unknown origin) expressed in CHO cells assessed as reduction of [3H]estrone-3-sulfate at 50 uM after 20 seconds; assay type: cell-based; conditions: Homo sapiens
Summary of the method: as §1

[11] = tested on: CHO; assay: Inhibition of OATP1B3 haplotype 1 (unknown origin) expressed in CHO cells assessed as reduction of [3H]estradiol 17beta-glucuronide at 50 uM after 20 seconds; assay type: cell-based; conditions: Homo sapiens
Summary of the method: as §1

[12] = tested on: CHO; assay: Activation of OATP1B3 haplotype 1 (unknown origin) expressed in CHO cells assessed as increase at 50 uM after relative to control; conditions: Homo sapiens
[13] = biological target: T1, Albumin (Homo sapiens, UniProt P02768); assay: Binding affinity to human serum albumin at 1 uM; assay type: ADME; conditions: isolated protein
[14] = tested on: CHO; assay: Cell cycle arrest in CHO cells expressing OATP1B3 haplotype 1 assessed as accumulation at G0/G1 phase at 1 uM after 48 hrs using propidium iodide and FITC Annexin V staining by flow cytometry; assay type: functional, cell-based; conditions: Cricetulus griseus
Summary of the method: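 Cells plated at 90 000/well for 24 h, held 36 h serum-free to synchronize in G0, induced 24 h with 5 mM sodium butyrate, then compound for 48 h. Fixed in 70% ice-cold ethanol at 4 °C overnight, then 40 min in PBS with 25 μg/mL RNase and 12.5 μg/mL propidium iodide. DNA content by flow cytometry; two independent experiments averaged.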

[15] = tested on: CHO; assay: Induction of apoptosis in CHO cells expressing OATP1B3 haplotype 1 at 1 uM after 48 hrs using propidium iodide and FITC Annexin V staining by flow cytometry; assay type: functional, Cricetulus griseus
Summary of the method: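 Wild-type and OATP1B3 CHO cells plated at 90 000/well for 24 h, induced 24 h with 5 mM sodium butyrate, then compound 48 h (DMSO control). Medium and trypsinized cells pooled, spun 5 min at 300g, PBS-washed. Stained 20 min in the dark with FITC Annexin V and 4 μg/mL propidium iodide, then flow cytometry. Two independent experiments, values averaged.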

[16] = tested on: CHO; assay: Cytotoxicity against CHO cells expressing OATP1B1*1b after 48 hrs by […] CellTiter-Glo assay relative to wild type CHO cells; assay type: functional, Cricetulus griseus
Summary of the method: (§3)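 CHO cells stably expressing OATP1B1*1b or OATP1B3, and wild-type CHO, in DMEM with 10% FBS. Seeded at 1600 cells/well and cultured 24 h. Then 24 h with 5 mM sodium butyrate to induce expression, then graded compound concentrations for 48 h. Viability read by CellTiter-Glo as percent of DMSO control. IC50 from mean ± SEM of at least three independent experiments.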

[17] = tested on: Plasma; assay: Plasma concentration in human at 1600 mg; assay type: ADME, cell-free
[18] = biological target: T1, Albumin; assay: Binding affinity to human serum albumin at 10 uM; assay type: ADME; conditions: isolated protein
[19] = tested on: CHO; assay: Cytotoxicity against CHO cells expressing OATP1B3 haplotype 1 after 48 hrs by […] CellTiter-Glo assay relative to wild type CHO cells; assay type: functional, Cricetulus griseus
Summary of the method: as §3

[20] = tested on: CHO; assay: Activation of OATP1B3 haplotype 1 (unknown origin) expressed in CHO cells assessed as increase of [3H]estradiol 17beta-glucuronide at 50 uM after 20 seconds relative to control; assay type: cell-based; conditions: Homo sapiens
Summary of the method: as §1

T1 sequence (P02768 whole entry): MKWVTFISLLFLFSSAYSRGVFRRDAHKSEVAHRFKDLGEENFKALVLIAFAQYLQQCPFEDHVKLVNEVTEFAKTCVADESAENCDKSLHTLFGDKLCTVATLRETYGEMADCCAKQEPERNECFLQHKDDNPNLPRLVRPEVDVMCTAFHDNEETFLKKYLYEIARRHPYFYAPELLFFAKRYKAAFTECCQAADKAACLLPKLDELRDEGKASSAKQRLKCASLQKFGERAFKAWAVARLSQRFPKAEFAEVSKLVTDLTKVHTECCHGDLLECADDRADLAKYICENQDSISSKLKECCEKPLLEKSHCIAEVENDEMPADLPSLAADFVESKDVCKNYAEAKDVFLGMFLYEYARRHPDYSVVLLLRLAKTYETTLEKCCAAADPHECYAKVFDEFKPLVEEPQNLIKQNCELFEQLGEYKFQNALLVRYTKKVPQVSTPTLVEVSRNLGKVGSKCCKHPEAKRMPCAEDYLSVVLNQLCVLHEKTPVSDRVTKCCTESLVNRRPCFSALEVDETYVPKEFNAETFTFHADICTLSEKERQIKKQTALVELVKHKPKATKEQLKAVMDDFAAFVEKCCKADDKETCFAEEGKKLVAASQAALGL

Nc1ccc(C(=O)Oc2c(-c3ccc(O)c(O)c3)oc3cc(O)cc(O)c3c2=O)cc1O
Activity [1]: inactive | inhibition [2]: Active | inhibition [3]: Active | IC50 [4]: 4.1 µM | Activity [5]: inactive | Activity [6]: Non-toxic | inhibition [7]: Active | Activity [8]: 70% | inhibition [9]: Active | inhibition [10]: Active | inhibition [11]: Active

Nc1cc(C(=O)Oc2c(-c3ccc(O)c(O)c3)oc3cc(O)cc(O)c3c2=O)ccc1O
Activity [4]: inactive | Activity [5]: inactive | Activity [6]: Non-toxic | Activity [12]: Active

NCCCOc1cc(-c2oc3cc(O)cc(O)c3c(=O)c2O)ccc1O
inhibition [3]: Active | Activity [4]: inactive | Activity [5]: inactive | Activity [6]: Non-toxic | inhibition [7]: Active | inhibition [11]: Active

O=C(Oc1c(-c2ccc(O)c(O)c2)oc2cc(O)cc(O)c2c1=O)c1cc(O)c(O)c(O)c1
Activity [1]: inactive | inhibition [2]: Active | inhibition [3]: Active | IC50 [4]: 3.8 µM | IC50 [5]: 3.5 µM | Activity [6]: Non-toxic | inhibition [7]: Active | Activity [8]: 32% | inhibition [9]: Active | inhibition [10]: Active | inhibition [11]: Active

O=C(Oc1cc(-c2oc3cc(O)cc(O)c3c(=O)c2O)ccc1O)c1cc(O)c(O)c(O)c1
inhibition [2]: Active | inhibition [3]: Active | IC50 [4]: 6.8 µM | IC50 [5]: 7.9 µM | Activity [6]: Non-toxic | inhibition [7]: Active | inhibition [9]: Active | inhibition [10]: Active | inhibition [11]: Active

O=C(O[C@@H]1Cc2c(O)cc(O)cc2O[C@@H]1c1cc(O)c(O)c(O)c1)c1cc(O)c(O)c(O)c1 [EPIGALOCATECHIN GALLATE]
Activity [13]: 99% | Activity [14]: Active | Activity [15]: 15% | IC50 [4]: 3.2 µM | fold change (FC) [16]: 35 | concentration [17]: 11.3 µM | IC50 [5]: 7.7 µM | IC50 [6]: 271 µM | Activity [18]: 85% | fold change (FC) [19]: 85

CCCOc1cc(O)cc2oc(-c3ccc(O)c(O)c3)c(O)c(=O)c12
inhibition [2]: Active | IC50 [4]: 11.8 µM | IC50 [5]: 42.6 µM | IC50 [6]: 111 µM | inhibition [7]: Active | inhibition [9]: Active | fold change (FC) [20]: 3 | inhibition [10]: Active
